SMILES strings stand for the structures. Values after ≈ are worked out from the molar mass of the structure shown. Active and inactive are the calls of the source. No cut-off for these calls is given here. Where a SMILES comes first, the peptide text is derived from it.

Data set [1] relates to Staphylococcus aureus. In words: Antimicrobial activity against Staphylococcus aureus 2844 after 21 hrs by broth microdilution method. It is filed as functional. The following applies: Staphylococcus aureus, 2844, 21 h. A digest of the protocol:
(§1)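 Microtiter broth dilution at 37°C for 21 h in DEAE-refined LB medium prepared in 10 mM Tris, pH 7.4. Bacteria were grown overnight in 3% trypticase soy broth, rinsed in Tris and used at about 10^6 CFU/ml. Final peptide was 0.6–80 µM in twofold steps. Growth was read visually as pellet and at OD540. MIC is >95% inhibition with no visible pellet. Two separate experiments.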
Background: Broth dilution looks for growth in wells or tubes with falling amounts of substance.

Data set [2] is described as follows: Stability of the compound at 136 uM after 4 hrs in presence of […] V8 protease. Format: ADME. Put shortly:
(§2)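 Peptide at 136 µM was incubated with protease (peptide:enzyme 300:1) for 4 h at 37°C in 10 mM Tris, pH 7.4. The reaction was stopped by boiling in Laemmli buffer, then run on Tris-Tricine 16.5% SDS-PAGE and Coomassie stained. Band densitometry gave the undegraded fraction, normalized to peptide incubated without enzyme. Two separate experiments.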

Data set [3] deals with Staphylococcus aureus. Description: Antimicrobial activity against Staphylococcus aureus FDA 486 after 21 hrs by broth microdilution method. Format: functional. The following applies: FDA 486, 21 h. A digest of the protocol:
as §1

Data set [4] can be described thus: Stability of the compound at 136 uM after 4 hrs in presence of Pseudomonas aeruginosa elastase. Format: ADME. Put shortly:
as §2

Data set [5] can be described thus: Stability of the compound at 136 uM after 4 hrs in presence of aureolysin. Format: ADME. Put shortly:
as §2

Data set [6] is described as follows: Stability of the compound at 136 uM after 4 hrs in presence of human neutrophil elastase. It is filed as ADME. A digest of the protocol: as §2
The nature of data set [7]: Toxicity in human erythrocytes at 6 to 60 uM by hemolysis assay. It is filed as cell-based. The following applies: erythrocyte. Put shortly:
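EDTA-treated human erythrocytes were washed and used as a 5% suspension in PBS, pH 7.4. Cells were rotated end-over-end with peptide for 1 h at 37°C, then centrifuged. Hemoglobin was read at 540 nm relative to 2% Triton X-100, with spontaneous leakage as background. Triplicate.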

The test system of data set [8] is Pseudomonas aeruginosa. In words: Antimicrobial activity against Pseudomonas aeruginosa ATCC 27853 after 21 hrs by broth microdilution method. It is filed as functional. Particulars: ATCC 27853, 21 h. A digest of the protocol:
as §1

Data set [9] relates to Lipid bilayer. In words: Binding affinity to DOPC-cholesterol liposome at 10 to 1000 uM after 45 mins by ellipsometry in presence of NaCl. Put shortly:
(§3)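 Ellipsometry on DOPC-cholesterol bilayers deposited from DDM micelles onto silica. Peptide was added cumulatively in 10 mM Tris, pH 7.4, with 5 mM glucose at 37°C; […] adds 150 mM NaCl. Each step was followed 45 min to saturation. Adsorbed amount was calculated from refractive index and thickness, with dn/dc 0.154 cm3/g. Duplicates.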

Data set [10] deals with Pseudomonas aeruginosa. In words: Antimicrobial activity against Pseudomonas aeruginosa 15159 after 21 hrs by broth microdilution method. It is filed as functional. Particulars: Pseudomonas aeruginosa, 15159, 21 h. Put shortly: as §1
Data set [11] deals with Staphylococcus aureus. In words: Antimicrobial activity against Staphylococcus aureus 29213 after 21 hrs by broth microdilution method. It is filed as functional. Particulars: Staphylococcus aureus, 29213, 21 h. A digest of the protocol: as §1
For data set [12], the system named is Lipid bilayer. In words: Binding affinity to DOPC-cholesterol liposome at 10 to 1000 uM after 45 mins by ellipsometry. Put shortly:
as §3

The test system of data set [13] is HaCaT. In words: Cytotoxicity against human HaCaT assessed at 6 to 60 uM by MTT assay. It is filed as cell-based. A digest of the protocol:
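HaCaT keratinocytes were seeded at 3,000 cells/well, grown to confluence in SFM-BPE-rEGF, and given 6 or 60 µM peptide overnight. MTT was then added for 1 h at 37°C and formazan dissolved in DMSO. Absorbance was read at 550 nm relative to untreated cells, with the 1% Triton X-100 signal as background. Triplicate.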
On the technique in general: Tetrazolium assays rely on reduction of a dye to a coloured formazan, in cell work by metabolically active cells.

Data set [14] has as its system HaCaT. Description: Cytotoxicity against human HaCaT assessed as LDH release at 6 to 60 uM. It is filed as cell-based. Put shortly:
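HaCaT keratinocytes were seeded at 3,000 cells/well and grown to confluence in serum-free keratinocyte medium with BPE-rEGF. They were exposed overnight to 6 or 60 µM peptide in that medium. LDH release was measured against a 1% Triton X-100 control, with spontaneous release as background. Triplicate.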
For orientation: LDH in the medium is a marker of cell lysis.

Data set [15] concerns Lipid bilayer. In words: Induction of DOPC-cholesterol liposome leakage in cell-free system at 0.1 to 1 uM after 45 mins. Format: functional. A digest of the protocol: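 Carboxyfluorescein-loaded (100 mM, self-quenching) DOPC-cholesterol 3:2 unilamellar liposomes, about 110 nm, at 10 µM lipid in Tris buffer at 37°C with stirring. Peptide was added at a single concentration per experiment, between 0.01 and 1 µM. After a 10 min baseline, fluorescence increase was followed for 45 min and the limiting leakage level taken.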

The nature of data set [16]: Toxicity in human erythrocytes at 60 uM by hemolysis assay in presence of serum. Format: cell-based. Particulars: erythrocyte.

One may read the MIC as the least concentration at which growth counts as inhibited. Low values mean inhibition by little substance, high ones a need for much substance. With `CC(C)C[C@H](NC(=O)[C@H](Cc1c[nH]c2ccccc12)NC(=O)[C@H](CC(=O)O)NC(=O)[C@H](CCCCN)NC(=O)[C@H](Cc1c[nH]c2ccccc12)NC(=O)[C@H](CCCNC(=N)N)NC(=O)[C@H](CCC(N)=O)NC(=O)[C@@H](NC(=O)[C@H](Cc1c[nH]c2ccccc12)NC(=O)[C@H](CCCNC(=N)N)NC(=O)[C@H](CCCCN)NC(=O)[C@H](Cc1c[nH]c2ccccc12)NC(=O)[C@@H](N)CCC(=O)O)C(C)C)C(=O)N[C@@H](CCCNC(=N)N)C(=O)N[C@@H](CC(N)=O)C(=O)N[C@@H](CC(C)C)C(=O)N[C@H](C(=O)O)C(C)C` (H-EWKRWVQRWKDWLRNLV-OH), the MIC is 5 µM (≈ 12 µg/mL) in the data set with Staphylococcus aureus [1]; 5 µM (≈ 12 µg/mL) in the data set with Staphylococcus aureus [3]; 10 µM (≈ 24 µg/mL) with Pseudomonas aeruginosa [8]; 20 µM (≈ 48 µg/mL) in the data set with Pseudomonas aeruginosa [10]; 10 µM (≈ 24 µg/mL) in the data set with Staphylococcus aureus [11]. In addition, the Stability result in data set [2] is on record as “Stable”; in data set [4], “Unstable”; in [5], “Stable”; in [6], “Stable”. In addition, the Activity entry (in data set [7]; in the data set on HaCaT [13]; in the data set on HaCaT [14]) was “Toxic” each time. The result in the data set with Lipid bilayer [9] was inactive. The outcome with Lipid bilayer [12] and in the data set with Lipid bilayer [15] was Active.
Regarding `CC[C@H](C)[C@H](NC(=O)[C@H](CCCNC(=N)N)NC(=O)[C@H](CCC(N)=O)NC(=O)[C@@H](NC(=O)[C@@H](NC(=O)[C@H](CCCNC(=N)N)NC(=O)[C@H](CCCCN)NC(=O)[C@H](Cc1ccccc1)NC(=O)[C@H](CCC(=O)O)NC(C)=O)[C@@H](C)CC)C(C)C)C(=O)N[C@@H](CCCCN)C(=O)N[C@@H](CC(=O)O)C(=O)N[C@@H](Cc1ccccc1)C(=O)N[C@@H](CC(C)C)C(=O)N[C@@H](CCCNC(=N)N)C(=O)N[C@@H](CC(N)=O)C(=O)N[C@@H](CC(C)C)C(=O)N[C@H](C(N)=O)C(C)C`, the MIC against Staphylococcus aureus [1] was determined as 5 µM (≈ 11.1 µg/mL); in the data set with Staphylococcus aureus [3], 5 µM (≈ 11.1 µg/mL); in the data set with Pseudomonas aeruginosa [8], 10 µM (≈ 22.2 µg/mL); against Pseudomonas aeruginosa [10], 10 µM (≈ 22.2 µg/mL); in the data set with Staphylococcus aureus [11] it was 10 µM (≈ 22.2 µg/mL). Moreover, the Stability entry in data set [2], in data set [4], in data set [5] and in data set [6] was “Unstable” each time. The Activity entry (in data set [7]; in the data set with HaCaT [13]; in the data set on HaCaT [14]) was “Toxic” throughout. The result in the data set with Lipid bilayer [9] was inactive. Moreover, the result in the data set with Lipid bilayer [12] was Active.
On to `CC[C@H](C)[C@H](NC(=O)[C@H](CCCNC(=N)N)NC(=O)[C@H](CCC(N)=O)NC(=O)[C@@H](NC(=O)[C@@H](NC(=O)[C@H](CCCNC(=N)N)NC(=O)[C@H](CCCCN)NC(=O)[C@H](Cc1ccccc1)NC(=O)[C@@H](N)CCC(=O)O)[C@@H](C)CC)C(C)C)C(=O)N[C@@H](CCCCN)C(=O)N[C@@H](CC(=O)O)C(=O)N[C@@H](Cc1ccccc1)C(=O)N[C@@H](CC(C)C)C(=O)N[C@@H](CCCNC(=N)N)C(=O)N[C@@H](CC(N)=O)C(=O)N[C@@H](CC(C)C)C(=O)N[C@H](C(=O)O)C(C)C`, for which the minimum inhibitory concentration (MIC) against Staphylococcus aureus [1] turned out to be 20 µM (≈ 43.5 µg/mL); against Staphylococcus aureus [3], 40 µM (≈ 87 µg/mL); in the data set on Pseudomonas aeruginosa [8] it was 80 µM (≈ 174 µg/mL); with Pseudomonas aeruginosa [10], 80 µM (≈ 174 µg/mL); in the data set on Staphylococcus aureus [11] it was 80 µM (≈ 174 µg/mL). For the same compound, the Stability entry in [2] was “Stable”; in data set [4], “Unstable”; in data set [5], “Unstable”; in data set [6], “Unstable”. For the same compound, in the data set with Lipid bilayer [9], the result was inactive. Besides, in data set [16], the Activity result is recorded as “Non-toxic”. Moreover, the outcome in the data set with Lipid bilayer [12] and with Lipid bilayer [15] was Active.

The values are drawn from ChEMBL document CHEMBL1629621, “Evaluation of strategies for improving proteolytic resistance of antimicrobial peptides by using variants of EFK17, an internal segment of LL-37” (Antimicrob Agents Chemother, 2009).
